Assay results gathered from unrelated publications.
Lines come from different studies, so protocols differ.
MAOB: Amine oxidase [flavin-containing] B (MAOB, Homo sapiens, UniProt P27338)
PADI4: Protein-arginine deiminase type-4 (PADI4, Homo sapiens, UniProt Q9UM07)
CHRM4: Muscarinic acetylcholine receptor M4 (CHRM4, Homo sapiens, UniProt P08173)
CA9: Carbonic anhydrase 9 (CA9, Homo sapiens, UniProt Q16790)
ALDH1A3: Retinaldehyde dehydrogenase 3 (ALDH1A3, Homo sapiens, UniProt P47895)
HDAC9: Histone deacetylase 9 (HDAC9, Homo sapiens, UniProt Q9UKV0)
Pancreatic alpha-amylase: Pancreatic alpha-amylase (Homo sapiens, UniProt P04746)

O=C(Nc1ccc(F)c(Br)c1)c1ccc2c(c1)C(=O)NC2=O
IC50 (MAOB; enzyme activity; inhibitor): 11 nM

N=C(CCl)NCCC[C@H](NC(=O)c1cccc(-c2ccc(B(O)O)cc2)c1)C(=O)NCc1ccccc1
IC50 (PADI4; enzyme activity; inhibitor; fluorescence; with preincubation): 708 nM

CN1CCC(CNc2ccc3ncc(-c4cccc(OC(F)(F)F)c4)n3n2)CC1
IC50 (Beta-1 adrenergic receptor (ADRB1, Homo sapiens, UniProt P08588); cAMP; antagonist): 6750 nM

NC/C(=C\F)COc1cccc(Cn2c(=S)[nH]c(=O)c3[nH]cnc32)c1
IC50 (MAOB; enzyme activity; inhibitor): 13000 nM

O=C(CCNC(=O)CNC(=O)CC(c1ccccc1)(c1ccccc1)c1ccccc1)NC[C@@H]1CCCN(Cc2ccc(F)nc2)C1
IC50 (CHRM4; ligand displacement; radioligand; cell membranes): > 30000 nM

CN1CCN(c2nc(-c3cc4cc(Br)ccc4oc3=O)cs2)CC1
IC50 (CA9; enzyme activity; inhibitor): 1350 nM

N=C(CCl)NCCC[C@H](NC(=O)c1ccc(B(O)O)cc1)c1nc2ccccc2[nH]1
IC50 (PADI4; enzyme activity; inhibitor; fluorescence; with preincubation): 2200 nM

O=C(O)c1cc(O)c(O)c(O)c1
IC50 (Catechol O-methyltransferase (Comt, Rattus norvegicus, UniProt P22734); enzyme activity; inhibitor): 709000 nM

Nc1nc2c(s1)C(c1ccccc1Cl)CC(=O)N2 (stereo not drawn)
IC50 (ALDH1A3; enzyme activity; inhibitor): < 10000 nM

NS(=O)(=O)c1cccc(Nc2nc(-c3cc4cc(Br)ccc4oc3=O)cs2)c1
IC50 (CA9; enzyme activity; inhibitor): 1910 nM

N=C(CCl)NCCC[C@H](NC(=O)c1cccc(-c2ccc(O)cc2)c1)c1nc2ccccc2[nH]1
IC50 (PADI4; enzyme activity; inhibitor; fluorescence; with preincubation): 426 nM

O=C(NO)c1ccc(Cn2cnc3c(Nc4ccc(Cl)cc4)ncnc32)cc1
IC50 (HDAC9; enzyme activity; inhibitor): 385 nM

COc1cc(/C=N/NC(=S)NN=Cc2ccncc2)ccc1Oc1ccnc2cc(Cl)ccc12
IC50 (Pancreatic alpha-amylase; enzyme activity; inhibitor; absorbance): 49700 nM

N=C(CCl)NCCC[C@H](NC(=O)c1ccc2cc(Br)ccc2c1)C(=O)NCc1ccccc1
IC50 (PADI4; enzyme activity; inhibitor; fluorescence; with preincubation): 393 nM

O=C(Nc1ccc(Cl)c(F)c1)c1ccc2c(c1)C(=O)NC2=O
IC50 (MAOB; enzyme activity; inhibitor): 29 nM

COc1cc(/C=N/NC(=S)N/N=C\c2ccc(CCl)cc2)ccc1Oc1ccnc2cc(Cl)ccc12
IC50 (Pancreatic alpha-amylase; enzyme activity; inhibitor; absorbance): 58400 nM

COc1ccc(N(Cc2csc(-c3ccc(Br)cc3)n2)C(=O)CCCCCC(=O)NO)cc1
IC50 (HDAC9; enzyme activity; inhibitor): > 10000 nM

O=C(CCNC(=O)CNC(=O)CC(c1ccccc1)(c1ccccc1)c1ccccc1)NC[C@@H]1CCCN(Cc2cccnc2F)C1
IC50 (CHRM4; ligand displacement; radioligand; cell membranes): > 30000 nM

O=C(Nc1ccc(F)c(F)c1)c1ccc2c(c1)C(=O)NC2=O
IC50 (MAOB; enzyme activity; inhibitor): 24 nM

O=C(N[C@@H](CSCc1nc2cc([N+](=O)[O-])ccc2[nH]1)C(=O)NO)c1ccccc1
IC50 (Lactoylglutathione lyase (GLO1, Homo sapiens, UniProt Q04760); enzyme activity; inhibitor): 454000 nM

COc1ccc(N(Cc2csc(-c3ccc(C)cc3)n2)C(=O)CCCCCC(=O)NO)cc1
IC50 (HDAC9; enzyme activity; inhibitor): > 10000 nM

COc1cc(/C=N/NC(=S)NN=Cc2ccc(CO)o2)ccc1Oc1ccnc2cc(Cl)ccc12
IC50 (Pancreatic alpha-amylase; enzyme activity; inhibitor; absorbance): 46400 nM

Cc1cc(O)c(-c2ccc([C@@H](C)CN(C)C)cc2)c2c1[nH]c(=O)c1sccc12
IC50 (Cyclin-dependent kinase 18, with cyclin Y (CDK18, Homo sapiens, UniProt Q07002); enzyme activity; inhibitor): > 1000 nM

COc1cc(/C=N/NC(=S)N/N=C\c2ccc([N+](=O)[O-])cc2)ccc1Oc1ccnc2cc(Cl)ccc12
IC50 (Pancreatic alpha-amylase; enzyme activity; inhibitor; absorbance): 53000 nM

O=C(Nc1ccc(Cl)c(Cl)c1)c1ccc2c(c1)C(=O)NC2=O
IC50 (MAOB; enzyme activity; inhibitor): 14 nM

COc1cc(/C=N/NC(=S)N/N=C/c2ccc(Br)cc2)ccc1Oc1ccnc2cc(Cl)ccc12
IC50 (Pancreatic alpha-amylase; enzyme activity; inhibitor; absorbance): 50500 nM

N=C(CCl)NCCC[C@H](NC(=O)c1cccc(-c2ccc(O)cc2)c1)C(=O)NCc1ccccc1
IC50 (PADI4; enzyme activity; inhibitor; fluorescence; with preincubation): 524 nM

COc1cc(/C=N/NC(=S)N/N=C/c2ccc(Cl)cc2)ccc1Oc1ccnc2cc(Cl)ccc12
IC50 (Pancreatic alpha-amylase; enzyme activity; inhibitor; absorbance): 44100 nM

O=C1Nc2ccc(I)cc2/C1=C/c1cc(Br)c(O)c(Br)c1
IC50 (Dual specificity tyrosine-phosphorylation-regulated kinase 4 (DYRK4, Homo sapiens, UniProt Q9NR20); enzyme activity; inhibitor): 4940 nM

NS(=O)(=O)c1ccc(Nc2nc(-c3cc4cc(Br)ccc4oc3=O)cs2)c(Br)c1
IC50 (CA9; enzyme activity; inhibitor): 860 nM

CCCNS(=O)(=O)Nc1ncnc(OCCOc2ncc(Br)cn2)c1-c1ccc(Br)cc1
IC50 (Endothelin receptor type B (EDNRB, Homo sapiens, UniProt P24530); ligand displacement; radioligand; cell membranes): 1370 nM

N=C(CCl)NCCC[C@H](NC(=O)c1ccc2cc(B(O)O)ccc2c1)c1nc2ccccc2[nH]1
IC50 (PADI4; enzyme activity; inhibitor; fluorescence; with preincubation): 295 nM

Cc1ccc(-c2ccccc2C=O)c(C)c1
IC50 (ALDH1A3; enzyme activity; inhibitor): 43500 nM

COc1cc(/C=N/NC(=S)NN=Cc2scnc2C)ccc1Oc1ccnc2cc(Cl)ccc12
IC50 (Pancreatic alpha-amylase; enzyme activity; inhibitor; absorbance): 57100 nM

N=C(CCl)NCCC[C@H](NC(=O)c1cnc2cc(O)ccc2c1)C(=O)NCc1ccccc1
IC50 (PADI4; enzyme activity; inhibitor; fluorescence; with preincubation): 342 nM

COc1cc(/C=N/NC(=S)N/N=C/c2ccc(C=O)cc2)ccc1Oc1ccnc2cc(Cl)ccc12
IC50 (Pancreatic alpha-amylase; enzyme activity; inhibitor; absorbance): 58700 nM

COc1ccc2cc(C(=O)N[C@@H](CCCNC(=N)CCl)C(=O)NCc3ccccc3)[nH]c2c1
IC50 (PADI4; enzyme activity; inhibitor; fluorescence; with preincubation): 362 nM

O=C(Nc1cc(Cl)cc(Cl)c1)c1ccc2c(c1)C(=O)NC2=O
IC50 (MAOB; enzyme activity; inhibitor): 55 nM

OC[C@H]1O[C@@H](Oc2ccc(O)c3cccc(O)c23)[C@H](O)[C@@H](O)[C@@H]1O
IC50 (ALDH1A3; enzyme activity; inhibitor): < 10000 nM
